Assay outcomes (PubChem BioAssay)
Mdm2 MdmX PPI: human Mdm2/MdmX binding inhibition; O15151+Q00987; SaOS-2 split-luciferase Mdm2/MdmX complementation, luminescence; inhibition, % at 8 µM; 330,000 compounds, 3% hits; AID 485346;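 active = inhibition of at least 50% at 8 µM in the primary screen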
Target sequence (O15151 whole entry, looked up): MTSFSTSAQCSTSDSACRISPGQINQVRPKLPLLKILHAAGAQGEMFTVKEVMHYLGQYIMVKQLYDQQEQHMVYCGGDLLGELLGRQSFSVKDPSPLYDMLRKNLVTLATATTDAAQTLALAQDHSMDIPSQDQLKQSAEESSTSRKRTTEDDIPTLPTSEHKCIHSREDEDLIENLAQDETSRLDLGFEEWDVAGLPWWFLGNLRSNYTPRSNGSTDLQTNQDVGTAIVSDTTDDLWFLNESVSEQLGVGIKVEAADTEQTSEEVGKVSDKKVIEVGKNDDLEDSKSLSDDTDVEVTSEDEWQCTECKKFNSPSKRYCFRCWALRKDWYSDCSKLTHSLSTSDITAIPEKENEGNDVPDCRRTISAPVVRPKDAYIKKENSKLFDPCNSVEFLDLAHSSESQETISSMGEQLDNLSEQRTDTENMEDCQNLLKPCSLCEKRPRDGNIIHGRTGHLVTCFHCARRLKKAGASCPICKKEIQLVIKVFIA
Target sequence (Q00987 whole entry, looked up): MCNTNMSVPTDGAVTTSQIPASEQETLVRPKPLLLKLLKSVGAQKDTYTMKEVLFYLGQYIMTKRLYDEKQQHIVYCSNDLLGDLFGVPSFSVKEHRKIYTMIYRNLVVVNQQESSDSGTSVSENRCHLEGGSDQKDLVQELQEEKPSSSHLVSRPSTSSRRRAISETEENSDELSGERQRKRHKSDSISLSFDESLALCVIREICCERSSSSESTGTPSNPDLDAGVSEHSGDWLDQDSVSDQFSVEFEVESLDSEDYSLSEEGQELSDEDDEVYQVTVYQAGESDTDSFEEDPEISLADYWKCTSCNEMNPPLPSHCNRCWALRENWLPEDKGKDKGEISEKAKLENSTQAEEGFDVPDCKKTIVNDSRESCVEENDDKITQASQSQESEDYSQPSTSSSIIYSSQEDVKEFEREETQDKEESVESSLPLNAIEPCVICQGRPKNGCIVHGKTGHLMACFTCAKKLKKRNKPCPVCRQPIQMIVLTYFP
CSC inhib: cancer stem cell inhibition | inhibition, % at 7.5 µM | 300,000 compounds, 1.1% hits | cancer stem cell-like cells viability, luminescence; in the data active = inhibition above about 75%; tested in HMLE shEcad cells
Lmaj promast: Leishmania major promastigote growth inhibition; Leishmania major promastigotes, resazurin fluorescence viability; inhibition, % at 10 µM; 200,000 compounds, 9% hits; in the data active = inhibition above about 50%;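 note: promastigotes grown with compound for 44 hours at 28 °C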
SKKanGAS inh: SKKanGAS growth inhibition; S. pyogenes SKKanGAS, kanamycin growth, BacTiter-Glo, 6 h; 300,000 compounds, 1.3% hits; inhibition, % at 7.5 µM;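 active = mean replicate score, as percent of positive control median, at least 50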;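 note: strain carries kanamycin resistance gene driven by streptokinase promoter and grows in 40 µg/ml kanamycin; loss of luminescence reflects streptokinase promoter inhibition or plain growth inhibition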
T cruzi inh: blocks replication of Trypanosoma cruzi; T. cruzi beta-gal in NIH3T3, luminescence, 90 h; inhibition, % (no concentration beside the values); 300,000 compounds, 1.4% hits; AID 1885;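 active = mean inhibition across valid replicates above about 55%, limit read from the data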;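 note: signal also drops with host cell toxicity which is not excluded here; higher percent means less beta-gal luminescence so fewer parasites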
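System: NIH/3T3 fibroblasts plus reporter T. cruzi. Medium: DMEM plus 2% FBS. Probe or stimulus: 5000 reporter trypomastigotes per well. Compound: single 50 nL compound addition per well in DMSO. Incubation: co-culture of at least 90 h after 3 h attachment. Detection: GalScreen β-gal luminescence, detergent lysis, 60 min. Evaluation: parasite load inhibition, %.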
Beta cell apopt: beta cell apoptosis inhibition | 300,000 compounds, 0.8% hits | protection from apoptosis, % (test concentration not listed) | INS-1E cytokine-induced death, ATP luminescence, 48 h; percent of positive-control rescue, neutral wells zero;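 active = Every replicate reaches about 75%, or at least half do and their mean reaches it too, limit read from the data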;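 note: higher means more ATP so stronger rescue from cytokine killing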
A number is an active result; . = inactive; / = no result given. Compounds with a hit are over-represented: about 9.4% of the library has one in this group of screens.

SMILES	Mdm2 MdmX PPI	CSC inhib	Lmaj promast	SKKanGAS inh	T cruzi inh	Beta cell apopt
Cc1ccc(NC(=O)CSC(N)=O)cc1Cl	.	.	.	.	.	.
CCN(CC)CC(=O)NN=C(c1ccccc1)c1ccccc1	.	.	.	.	/	.
O=C(CNCCc1ccccc1)Nc1ccc(C(=O)N2CCCCC2)cc1	.	.	/	.	.	.
O=C(c1ccc2ccccc2c1)N1CCN(S(=O)(=O)/C=C/c2ccccc2)CC1	.	.	.	.	55	.
COc1ccc(C2(O)CCN(CCCCOc3ccccc3)CC2)cc1	.	.	95	.	.	.
CCn1c(SCC(=O)N/N=C/C=C\c2ccccc2[N+](=O)[O-])nnc1-c1ccccc1	.	.	.	.	.	.
CCn1cc(CNC(=O)c2cccc([N+](=O)[O-])c2)cn1	.	.	89.1	.	.	.
CC(=O)c1c(C)[nH]c(C(=O)CSc2nnc(-c3cccs3)n2Cc2ccccc2)c1C	.	.	78	.	.	.
Cc1cc(C)n(-c2nnc(NCc3ccc(Cl)cc3)nn2)n1	.	.	90.7	.	.	.
COc1ccc(/C=C(\C#N)C(=O)NC(C)c2ccccc2)cc1O (stereo unspecified)	.	.	/	.	.	.
COc1ccc(NC(=O)CN(c2ccccc2)S(=O)(=O)N(C)C)cc1Cl	.	.	.	.	.	/
CCOC(=O)CCC(=O)O[C@H]1[C@H](O[C@@H]2[C@@H](C)[C@H](O[C@H]3C[C@@](C)(OC)[C@@H](O)[C@H](C)O3)[C@@H](C)C(=O)O[C@H](CC)[C@@](C)(O)[C@H](O)[C@@H](C)C(=O)[C@H](C)C[C@@]2(C)O)O[C@H](C)C[C@@H]1N(C)C	/	.	.	105	.	/
O=C(/C=C/c1ccc([N+](=O)[O-])cc1)NCc1cccnc1	.	.	.	.	.	95.3
COc1cccc(CC(=O)NNC(=O)CN(C)S(=O)(=O)c2ccc(C)cc2)c1	.	.	/	/	/	.
O=C(NC(=S)Nc1ccccc1N1CCOCC1)c1cccs1	.	.	.	.	.	/
O=[N+]([O-])c1ccc(/C=N/N/C(=N/c2ccccn2)c2ccccn2)cc1	.	.	.	.	.	.
O=C(COC(=O)Cc1n[nH]c(=O)c2ccccc12)Nc1cccc(C(F)(F)F)c1	.	.	.	.	.	.
O=C(COc1ccccc1)NC1CCN(Cc2ccccc2)CC1	.	.	86	.	.	.
COCCn1c(N)c(Sc2ccc(Cl)cc2)c(=O)[nH]c1=O	.	.	/	.	.	.
COc1ccccc1NC(=O)N(Cc1ccco1)Cc1cc2ccc(C)c(C)c2[nH]c1=O	.	.	.	.	.	.
CCOc1cc(C=O)c(Br)cc1OC1CCCC1	.	.	83	.	.	.
C#CCOCCOCCOCCNc1nc(N2CCN(C(=O)[C@H](CCC(=O)O)n3cc([C@@H](N)[C@H](C)CC)nn3)CC2)nc(N2CCN(C(=O)[C@H](CCC(=O)O)n3cc([C@@H](N)CCSC)nn3)CC2)n1	.	.	/	/	/	.
O=C1COc2cc(S(=O)(=O)CCC(=O)N3CCCCC3)c(Cl)cc2N1	.	.	/	.	.	.
Nc1ccc2nc3c(=O)n(CCc4ccccc4)c(=O)[nH]c3nc2c1	.	76.9	/	.	.	.
CCCNC(=S)Nc1cccc(C(F)(F)F)c1	.	.	71	.	.	.
SMILES	Mdm2 MdmX PPI	CSC inhib	Lmaj promast	SKKanGAS inh	T cruzi inh	Beta cell apopt
O=C(c1cc(Cl)ccc1F)N1CCCC(Nc2ccc3c(c2)OCCO3)C1 (stereo unspecified)	.	.	/	.	.	.
CCC(C)c1c(O)nc(SCC(=O)N2CCCCCC2)[nH]c1=O (stereo unspecified)	.	.	/	.	.	/
CN(CC(O)CON=C1c2ccccc2-c2ccccc21)S(=O)(=O)c1ccc(Br)cc1 (stereo unspecified)	.	98	100	.	.	.
COCCOC(=O)c1[nH]c2c(c1C)C(=O)CC(c1ccco1)C2 (stereo unspecified)	.	.	.	.	.	.
O=C1c2ccccc2C(=O)N1CCCCN(C(=O)c1cc([N+](=O)[O-])cc([N+](=O)[O-])c1)c1ccc(Cl)cc1	.	.	99.0	.	.	.
CCOc1ccc(C(=O)CC(Sc2ccc(C)cc2)C(=O)O)cc1 (stereo unspecified)	.	.	.	.	.	.
C=C(C)C(=O)N1CC2(CC(c3cccc(NC(=O)CC)c3)=NO2)C[C@H]1C(N)=O (stereo partly specified)	.	.	/	.	.	.
O=[N+]([O-])c1ccccc1/C=C/C=N/n1c(-c2ccccc2F)n[nH]c1=S	.	.	/	.	.	.
COc1cc(OC)c(N(C)S(=O)(=O)c2cccc(C(=O)NC3=NCCS3)c2)cc1Cl	.	.	/	.	.	.
COc1cccc(NC(=S)NC(=O)/C=C/c2ccc(F)cc2)c1	.	.	/	.	.	.
COc1ccc(Cl)cc1NC(=O)CN(c1ccccc1)S(=O)(=O)N(C)C	.	.	99.6	.	.	.
COc1ccccc1C(=O)NCC(=O)OC(C)C(=O)NC1CCCCC1C (stereo unspecified)	.	/	/	/	/	.
COC(=O)CN1C(=S)N(Cc2ccccc2)C(=O)C1CC(=O)Nc1ccc(Br)cc1 (stereo unspecified)	.	.	88	.	.	.
Cc1ccc(N/N=C/c2c(C)c(C#N)c(=O)n(C)c2O)cc1C	/	/	80.1	.	.	/
CCOc1ccccc1C1N=C(c2ccc(OC)cc2)CC(c2ccccc2O)N1 (stereo unspecified)	.	.	51	.	.	.
COc1ccccc1OCCSc1nc(C)c(Cc2ccccc2)c(=O)[nH]1	.	/	/	.	.	.
CCCOC(=O)CC1C(=O)NCCN1C(=O)OC(C)(C)C (stereo unspecified)	.	.	.	.	.	.
CCOc1cc(/C=C/c2nc3cc(C)c(C)cc3s2)ccc1OCC(=O)N1CCOCC1	.	.	86	.	.	.
CCOc1ccc2oc(C(=O)N3CCN(c4ccccc4OCC)CC3)c(C)c2c1	.	.	/	.	.	.
O=C(CNC(=O)c1ccc(S(=O)(=O)N2CCCC2)cc1)N/N=C/c1ccc(Cl)cc1	.	.	91	.	.	.
CSc1ccc(/C=C/C(=O)c2ccc(NC(C)=O)cc2)cc1	.	.	57.2	.	.	.
COc1ccc(NC(=O)c2nn(C34CC5CC(CC(C5)C3)C4)cc2[N+](=O)[O-])cc1	.	.	96.2	.	.	.
Cc1ccc(C)c(Cc2c(C)nc3c(C(=O)NCc4ccc5c(c4)OCO5)cnn3c2C)c1	.	78.3	.	.	67.7	.
Cc1ccc2c(c1)N(C(=O)CCC(=O)NCc1ccccn1)CC(C)O2 (stereo unspecified)	.	.	/	.	.	.
O=C(CNCCc1ccc(Cl)cc1)Nc1ccc(C(=O)N2CCCCC2)cc1	.	.	/	.	61.5	.
COc1ccc(CCN=C(NS(=O)(=O)c2ccc(Cl)cc2)c2ccccc2)cc1	.	.	65.7	.	.	.
Cc1ccnc(SCc2cc(=O)c(OC(=O)c3ccc(Cl)c([N+](=O)[O-])c3)co2)n1	.	.	96	.	.	.
c1ccc(COc2ccc(OCCN3CCCCC3)cc2)cc1	.	/	100	.	.	/
COc1cccc(CNC(=O)c2cc(S(=O)(=O)N3CCOCC3)ccc2N2CCCC2)c1	.	.	/	/	/	.
CCCCN(C(=O)c1cccc(-n2cccc2)c1)c1c(N)n(Cc2ccccc2)c(=O)[nH]c1=O	.	.	/	.	.	.
